pEC50: −log10 of the molar value. ≈ marks a conversion by molar mass, not a printed value. Calls of active or inactive are those of the source. The rule behind the calls is not given here.
Assays:
Staphylococcus aureus = experiment: Antibacterial activity against clinical isolate of Staphylococcus aureus after 24 hrs by twofold microdilution broth method; assay type: functional
Outline: (§1)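 Clinical isolates grown in Mueller-Hinton broth at 37 °C; inoculum diluted in MHB to 10^6 CFU. Compounds from 20,000 µg/ml DMSO stocks, twofold serial dilution across ten wells, with medium-only and organism-only controls. Incubated 24 h in ambient air. MIC taken as the lowest concentration with no visible growth by eye. Three replicates.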

Escherichia coli = experiment: Antibacterial activity against clinical isolate of Escherichia coli after 24 hrs by twofold microdilution broth method; assay type: functional; outline: as §1
Candida albicans = experiment: Antifungal activity against Candida albicans CMCC (F) 98001 after 24 hrs by twofold microdilution broth method; assay type: functional; conditions: CMCC (F) 98001, 24 h
Outline: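 Strain CMCC(F) 98001 grown in Sabouraud dextrose broth at 25 °C; inoculum diluted in SDB to 10^6 CFU. Compounds from 20,000 µg/ml DMSO stocks, twofold serial dilution across ten wells, with medium-only and organism-only controls. Incubated 24 h. MIC read by eye as the lowest concentration with no visible growth. Three replicates.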

[1] = Cytotoxicity against rat IEC-6 cells assessed as cell survival at 10 uM after 72 hrs by MTT assay relative to control; assay type: cell-based; conditions: read-out: Survival
Outline: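 IEC-6 intestinal epithelial cells were exposed to each compound at a fixed 10 µM for 72 h alongside an untreated blank control. Viability was read by MTT reduction and expressed as survival rate (SR). Compounds with SR between 70% and 100% were classed as noncytotoxic or hypocytotoxic.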

IEC-6 = experiment: Induction of XBP1 promoter DNA activation in rat IEC-6 cells at 10 uM after 48 hrs by dual luciferase reporter gene assay relative to control; assay type: cell-based
[2] = Induction of XBP1 promoter DNA activation in rat IEC-6 cells after 48 hrs by dual luciferase reporter gene assay; assay type: cell-based; conditions: IEC-6, 48 h
Mus musculus [3] = experiment: Antiulcerogenic activity in DSS-induced acute ulcerative colitis C57BL/6J mouse model assessed as decrease in body weight at 500 mg/kg, po qd administered for 7 days (reference value: 23.96%); assay type: functional; parameters: scale not given: the % may be the effect or the level left
Mus musculus [4] = experiment: Antiulcerogenic activity in DSS-induced acute ulcerative colitis C57BL/6J mouse model assessed as colon contracture at 500 mg/kg, po qd administered for 7 days (reference value: 41.87%); assay type: functional
Mus musculus [5] = experiment: Inhibition of DSS-induced acute ulcerative colitis C57BL/6J mouse model at 500 mg/kg, po qd administered for 7 days relative to control; assay type: functional; conditions: 168 h
Mus musculus [6] = experiment: Antiulcerogenic activity in DSS-induced acute ulcerative colitis C57BL/6J mouse model assessed as colon macroscopic damage index at 500 mg/kg, po qd administered for 7 days (reference value: 4.13 +/- 0.78); assay type: functional
Mus musculus [7] = experiment: Antiulcerogenic activity in DSS-induced acute ulcerative colitis C57BL/6J mouse model assessed as disappearance of inflammatory edema at 500 mg/kg, po qd administered for 7 days by microscopic analysis; assay type: functional, organism-based
Outline: (§2)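 Colitis induced by DSS in C57BL/6J mice. Agents given orally each day: test agents at 150 mg/kg as a suspension in 0.5% CMC-Na; sulfasalazine at 500 mg/kg. At study end, colon tissue was H&E stained and examined by light microscopy at ×100 for mucosal structure, epithelial cell arrangement, crypt damage, inflammatory infiltration and ulceration.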

Mus musculus [8] = experiment: Antiulcerogenic activity in DSS-induced acute ulcerative colitis C57BL/6J mouse model assessed as decrease in body weight at 150 mg/kg, po qd administered for 7 days (reference value: 23.96%); assay type: functional; parameters: scale not given: the % may be the effect or the level left
Mus musculus [9] = experiment: Antiulcerogenic activity in DSS-induced acute ulcerative colitis C57BL/6J mouse model assessed as colon contracture at 150 mg/kg, po qd administered for 7 days (reference value: 41.87%); assay type: functional
Mus musculus [10] = experiment: Inhibition of DSS-induced acute ulcerative colitis C57BL/6J mouse model at 150 mg/kg, po qd administered for 7 days relative to control; assay type: functional; conditions: 168 h
Mus musculus [11] = experiment: Antiulcerogenic activity in DSS-induced acute ulcerative colitis C57BL/6J mouse model assessed as colon macroscopic damage index at 150 mg/kg, po qd administered for 7 days (reference value: 4.13 +/- 0.78); assay type: functional
Mus musculus [12] = experiment: Antiulcerogenic activity in DSS-induced acute ulcerative colitis C57BL/6J mouse model assessed as regular arrangement of IEC cells at 150 mg/kg, po qd administered for 7 days by microscopic analysis; assay type: functional, organism-based; outline: as §2
Mus musculus [13] = experiment: Antiulcerogenic activity in DSS-induced acute ulcerative colitis C57BL/6J mouse model assessed as recovery of polar arrangement of IEC cells at 150 mg/kg, po qd administered for 7 days by microscopic analysis; assay type: functional, organism-based; outline: as §2

Compound	MIC (Staphylococcus aureus) [µg/mL]	MIC (Escherichia coli) [µg/mL]	MIC (Candida albicans) [µg/mL]	viability at 72 h, 10 µM [1] [%]	other results
CCCNCc1c2n(c(=O)c3c(OC)c(OC)ccc13)CCc1cc(OC)c(OC)cc1-2	> 250	> 250	> 250	70 to 100	–
CCOC(=O)CCCCc1c2[n+](cc3c(OC)c(OC)ccc13)CCc1cc(OC)c(OC)cc1-2.[Cl-]	125	> 250	> 250	70 to 100	–
CCCCCC(=O)c1c2[n+](cc3c(OC)c(OC)ccc13)CCc1cc(OC)c(OC)cc1-2.[Cl-]	62.5	250	> 250	70 to 100	–
CCOC(=O)CCCc1c2[n+](cc3c(OC)c(OC)ccc13)CCc1cc(OC)c(OC)cc1-2.[Cl-]	125	> 250	> 250	70 to 100	–
CCCCCNC(=O)c1c2n(c(=O)c3c(OC)c(OC)ccc13)CCc1cc(OC)c(OC)cc1-2	> 250	> 250	> 250	70 to 100	fold change (FC) (IEC-6): 1.21; pEC50 [2]: 6.00
COc1cc2c(cc1OC)-c1c(C(=O)NCc3ccccc3)c3ccc(OC)c(OC)c3c(=O)n1CC2	> 250	> 250	> 250	70 to 100	fold change (FC) (IEC-6): 1.2; pEC50 [2]: 6.08
O=C(O)c1cc(/N=N/c2ccc(S(=O)(=O)Nc3ccccn3)cc2)ccc1O [SULFASALAZINE]	–	–	–	–	Activity (Mus musculus [3]): 6.01%; Activity (Mus musculus [4]): 28.22%; inhibition in vivo at 500 mg/kg (Mus musculus [5]): 55.2%; Activity_index (Mus musculus [6]): 3.13; Activity (Mus musculus [7]): Active
CCCCCCCNCc1c2n(c(=O)c3c(OC)c(OC)ccc13)CCc1cc(OC)c(OC)cc1-2	125 (≈ 253 µM)	> 250	> 250	70 to 100	–
CCCC(=O)c1c2[n+](cc3c(OC)c(OC)ccc13)CCc1cc(OC)c(OC)cc1-2.[Cl-]	250	> 250	> 250	70 to 100	fold change (FC) (IEC-6): 1.59; pEC50 [2]: 6.47
CCOC(=O)CCCCCCCc1c2[n+](cc3c(OC)c(OC)ccc13)CCc1cc(OC)c(OC)cc1-2.[Cl-]	7.81	250	62.5	70 to 100	–
COc1cc2c(cc1OC)-c1cc3ccc(OC)c(OC)c3c[n+]1CC2.[Cl-] [PALMATINE CHLORIDE]	250	> 250	> 250	70 to 100	–
CCOC(=O)CCCCCc1c2[n+](cc3c(OC)c(OC)ccc13)CCc1cc(OC)c(OC)cc1-2.[Cl-]	62.5	> 250	> 250	70 to 100	–
COc1cc2c(cc1OC)-c1c(C=O)c3ccc(OC)c(O)c3c(=O)n1CC2	> 250	> 250	> 250	70 to 100	–
COc1cc2c(cc1OC)-c1c(C(=O)NC3CC3)c3ccc(OC)c(OC)c3c(=O)n1CC2	> 250	> 250	> 250	70 to 100	fold change (FC) (IEC-6): 1.36; pEC50 [2]: 6.00
CCCCCCNCc1c2n(c(=O)c3c(OC)c(OC)ccc13)CCc1cc(OC)c(OC)cc1-2	250 (≈ 520 µM)	> 250	> 250	70 to 100	–
CCCCNC(=O)c1c2n(c(=O)c3c(OC)c(OC)ccc13)CCc1cc(OC)c(OC)cc1-2	> 250	> 250	> 250	70 to 100	–

Compound	MIC (Staphylococcus aureus) [µg/mL]	MIC (Escherichia coli) [µg/mL]	MIC (Candida albicans) [µg/mL]	viability at 72 h, 10 µM [1] [%]	other results
CCOC(=O)CCCCCCc1c2[n+](cc3c(OC)c(OC)ccc13)CCc1cc(OC)c(OC)cc1-2.[Cl-]	15.6	> 250	125	70 to 100	–
CCCCCCCCNCc1c2n(c(=O)c3c(OC)c(OC)ccc13)CCc1cc(OC)c(OC)cc1-2	31.2 (≈ 61.4 µM)	> 250	250 (≈ 491 µM)	70 to 100	–
CCOC(=O)c1c2[n+](cc3c(OC)c(OC)ccc13)CCc1cc(OC)c(OC)cc1-2.[Cl-]	> 250	> 250	> 250	70 to 100	–
CCCNC(=O)c1c2n(c(=O)c3c(OC)c(OC)ccc13)CCc1cc(OC)c(OC)cc1-2	> 250	> 250	> 250	70 to 100	–
COc1cc2c(cc1OC)-c1cc3ccc(OC)c(OC)c3c(=O)n1CC2	> 250	> 250	> 250	70 to 100	–
COc1cc2c(cc1OC)-c1c(C(C)=O)c3ccc(OC)c(OC)c3c[n+]1CC2.[Cl-]	> 250	> 250	> 250	70 to 100	–
CCC(=O)c1c2[n+](cc3c(OC)c(OC)ccc13)CCc1cc(OC)c(OC)cc1-2.[Cl-]	> 250	> 250	> 250	70 to 100	fold change (FC) (IEC-6): 1.01; pEC50 [2]: 6.52
CCOC(=O)Cc1c2[n+](cc3c(OC)c(OC)ccc13)CCc1cc(OC)c(OC)cc1-2.[Cl-]	250	> 250	> 250	70 to 100	–
CCCCCNCc1c2n(c(=O)c3c(OC)c(OC)ccc13)CCc1cc(OC)c(OC)cc1-2	> 250	> 250	> 250	70 to 100	–
COc1cc2c(cc1OC)-c1c(C(=O)O)c3ccc(OC)c(OC)c3c(=O)n1CC2	> 250	> 250	> 250	70 to 100	–
C[C@H]1COc2c(N3CCN(C)CC3)c(F)cc3c(=O)c(C(=O)O)cn1c23.C[C@H]1COc2c(N3CCN(C)CC3)c(F)cc3c(=O)c(C(=O)O)cn1c23.O [LEVOFLOXACIN]	< 1.95	< 1.95	> 250	–	–
COc1cc2c(cc1OC)-c1c(C=O)c3ccc(OC)c(OC)c3c(=O)n1CC2	> 250	> 250	> 250	70 to 100	Activity (Mus musculus [8]): 5.92%; Activity (Mus musculus [9]): 29.24%; inhibition in vivo at 150 mg/kg (Mus musculus [10]): 63.2%; Activity_index (Mus musculus [11]): 2.25; Activity (Mus musculus [12]): Active; fold change (FC) (IEC-6): 1.41; pEC50 [2]: 6.87; Activity (Mus musculus [13]): Active
CCCCCCCCCNCc1c2n(c(=O)c3c(OC)c(OC)ccc13)CCc1cc(OC)c(OC)cc1-2	15.6 (≈ 29.9 µM)	> 250	62.5 (≈ 120 µM)	70 to 100	–
CCCCC(=O)c1c2[n+](cc3c(OC)c(OC)ccc13)CCc1cc(OC)c(OC)cc1-2.[Cl-]	125	> 250	> 250	70 to 100	fold change (FC) (IEC-6): 1.29; pEC50 [2]: 6.47
CCCCNCc1c2n(c(=O)c3c(OC)c(OC)ccc13)CCc1cc(OC)c(OC)cc1-2	> 250	> 250	> 250	70 to 100	–

— ChEMBL document CHEMBL4219240, “Syntheses and structure-activity relationships on antibacterial and anti-ulcerative colitis properties of quaternary 13-substituted palmatines and 8-oxo-13-substituted dihydropalmatines” (Bioorg Med Chem, 2018)
